Assay results published in ChEMBL document CHEMBL3393022, “Ligand-induced conformational change of Plasmodium falciparum AMA1 detected using 19F NMR” (J Med Chem, 2014).
Activity calls are given as the source filed them. The rule behind the calls is not given here. Residues, ends and D or L forms follow the SMILES beside them.

Key:
[1] = target: T1, Apical membrane antigen 1 (Plasmodium falciparum (isolate 3D7)) (UniProt Q7KQK5); experiment: Binding affinity to Plasmodium falciparum 3D7 5F-Trp-tagged AMA1 F367W mutant assessed as decrease in the W367 line width at 1 and 3 mM by 19F-NMR spectroscopy in presence of R1/RON2L
T1 sequence (whole entry): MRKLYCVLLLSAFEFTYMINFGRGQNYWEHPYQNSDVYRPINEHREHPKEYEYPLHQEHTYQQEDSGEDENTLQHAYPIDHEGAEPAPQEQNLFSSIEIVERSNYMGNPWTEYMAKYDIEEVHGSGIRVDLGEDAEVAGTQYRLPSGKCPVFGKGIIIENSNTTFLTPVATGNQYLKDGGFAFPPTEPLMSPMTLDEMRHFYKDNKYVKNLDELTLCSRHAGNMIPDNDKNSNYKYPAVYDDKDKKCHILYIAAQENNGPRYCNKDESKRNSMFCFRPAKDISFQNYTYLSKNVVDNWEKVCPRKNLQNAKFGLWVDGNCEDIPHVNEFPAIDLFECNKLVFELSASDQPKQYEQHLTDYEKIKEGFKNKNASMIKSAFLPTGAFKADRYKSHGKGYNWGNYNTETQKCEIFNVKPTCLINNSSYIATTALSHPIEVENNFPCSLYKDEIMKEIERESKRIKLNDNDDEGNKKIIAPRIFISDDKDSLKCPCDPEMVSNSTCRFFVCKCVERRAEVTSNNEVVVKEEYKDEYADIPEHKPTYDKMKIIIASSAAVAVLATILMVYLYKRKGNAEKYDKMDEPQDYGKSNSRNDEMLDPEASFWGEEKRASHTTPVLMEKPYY
In short: (§1)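 5F-Trp-labelled 3D7 PfAMA1(108–434) F367W from E. coli BL21(DE3), induced with 1 mM IPTG for 3 h after glyphosate/Phe/Tyr/5F-Trp, refolded and purified into 20 mM phosphate pH 7.4. Small-molecule ligands were added from 100 mM stocks in H2O, ethanol or DMSO to 1 and 3 mM. 19F spectra: 2K scans, 8K complex points, 150 ppm sweep width, under 40 min, compared with free protein.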

[2] = target: T1, Apical membrane antigen 1 (Plasmodium falciparum (isolate 3D7)); experiment: Binding affinity to Plasmodium falciparum 3D7 5F-Trp-tagged AMA1 F367W mutant at 1 and 3 mM by 19F-NMR spectroscopy in presence of R1/RON2L; in short: as §1
[3] = target: T1, Apical membrane antigen 1 (Plasmodium falciparum (isolate 3D7)); experiment: Binding affinity to Plasmodium falciparum 3D7 5F-Trp-tagged AMA1 assessed as downfield shifts of W110 peak by 19F-NMR spectroscopy in presence of R1/RON2L
[4] = target: T2, Apical membrane antigen 1 (Plasmodium falciparum (isolate 3D7), UniProt Q7KQK5); experiment: Binding affinity to Plasmodium falciparum 3D7 AMA1 (108 to 434) expressed in Escherichia coli BL21(DE3) by SPR analysis
T2 sequence (Q7KQK5 whole entry): T1 sequence (whole entry)
In short: (§2)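 SPR at 25 °C in PBS–0.1% Tween, flow 30 μL/min, with AMA1 immobilised on a GLC chip. Peptides were injected for 8 min at 50–3.125 nM, with 800 s dissociation. A lane without AMA1 and buffer or DMSO signals were subtracted. Regeneration used 0.85% phosphoric acid.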

[5] = target: Apical membrane antigen 1 (Plasmodium falciparum (isolate 3D7), UniProt Q7KQK5); experiment: Binding affinity to Plasmodium falciparum 3D7 AMA1 373W insertion mutant expressed in Escherichia coli BL21(DE3) by SPR analysis; in short: as §2
[6] = target: Apical membrane antigen 1 (Plasmodium falciparum (isolate 3D7), UniProt Q7KQK5, F367W); experiment: Binding affinity to Plasmodium falciparum 3D7 AMA1 F367W mutant expressed in Escherichia coli BL21(DE3) at 1 and 3 mM by SPR analysis

| Compound | Activity [1] | Activity [2] | Activity [3] | Kd [4] [nM] | Kd [5] [nM] | Kd [6] [nM] |
| --- | --- | --- | --- | --- | --- | --- |
| Nc1cc(N)cc(-c2nc3ccccc3[nH]2)c1 | inactive | Active | Active |  |  |  |
| Nc1ccc2nc(N3CCCCC3)[nH]c2c1 | inactive | Active | Dose-dependent effect |  |  |  |
| H-VFAEFLPLFSKFGSRMHILK-OH |  |  | Active | 23 | 50 | 20 |
| Cc1nc(N)sc1-c1ccc(N)cc1 | Dose-dependent effect |  | Dose-dependent effect |  |  |  |
| CC[C@H](C)[C@H](NC(=O)[C@H](CCC(N)=O)NC(=O)[C@H](CCC(N)=O)NC(=O)[C@@H]1CCCN1C(=O)[C@@H]1CCCN1C(=O)[C@H](CO)NC(=O)[C@H](CCSC)NC(=O)[C@H](CCCNC(=N)N)NC(=O)[C@@H](NC(=O)[C@@H](NC(=O)[C@H](Cc1ccccc1)NC(=O)[C@@H](N)CS)[C@@H](C)O)[C@@H](C)O)C(=O)N[C@@H](CS)C(=O)O (H-CFTTRMSPPQQIC-OH) |  |  | Active | 40000 |  |  |
